According to ChEMBL document CHEMBL3774363, “Potent Triazole Bisphosphonate Inhibitor of Geranylgeranyl Diphosphate Synthase” (ACS Med Chem Lett, 2015):
Active and inactive are the calls of the source. The calls are words filed in the database; no cut-off is given here.

Experiments:
[1] = target: T1, Geranylgeranyl pyrophosphate synthase (Homo sapiens, UniProt O95749); assay: Inhibition of recombinant GGDPS (unknown origin) assessed as radiolabeled GGPP formation preincubated for 10 mins followed by addition of 10 uM FPP substrate and [14C]IPP for 30 mins by liquid scintillation counter analysis
T1 sequence (O95749 whole entry): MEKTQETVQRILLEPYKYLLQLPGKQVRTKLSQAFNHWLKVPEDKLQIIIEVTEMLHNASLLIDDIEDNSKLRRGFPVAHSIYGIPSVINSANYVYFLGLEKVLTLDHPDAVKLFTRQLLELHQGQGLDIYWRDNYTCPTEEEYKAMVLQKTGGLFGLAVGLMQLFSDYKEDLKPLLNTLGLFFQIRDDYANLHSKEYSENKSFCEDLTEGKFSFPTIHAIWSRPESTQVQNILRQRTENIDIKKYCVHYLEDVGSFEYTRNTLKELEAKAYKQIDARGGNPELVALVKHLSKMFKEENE

[2] = target: T2, Farnesyl pyrophosphate synthase (Homo sapiens, UniProt P14324); assay: Inhibition of recombinant FDPS (unknown origin) assessed as radiolabeled FPP formation preincubated for 10 mins followed by addition of 10 uM GPP substrate and [14C]IPP for 30 mins by liquid scintillation counter analysis
T2 sequence (P14324 whole entry): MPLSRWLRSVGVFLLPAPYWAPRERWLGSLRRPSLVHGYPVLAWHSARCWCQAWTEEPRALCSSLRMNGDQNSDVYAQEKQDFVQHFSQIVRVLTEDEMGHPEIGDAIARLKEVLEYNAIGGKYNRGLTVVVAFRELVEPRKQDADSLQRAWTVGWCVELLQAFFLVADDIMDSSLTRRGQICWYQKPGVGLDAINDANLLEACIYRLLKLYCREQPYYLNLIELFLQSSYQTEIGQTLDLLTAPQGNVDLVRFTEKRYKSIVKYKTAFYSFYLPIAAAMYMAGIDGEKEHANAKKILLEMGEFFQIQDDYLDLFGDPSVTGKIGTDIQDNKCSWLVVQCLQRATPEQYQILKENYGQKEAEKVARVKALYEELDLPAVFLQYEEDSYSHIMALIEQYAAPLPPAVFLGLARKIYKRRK

Homo sapiens = species on record: Homo sapiens; assay: Selectivity index, ratio of IC50 for FDPS (unknown origin) to IC50 for GGDPS (unknown origin)
[3] = target: T3, Geranylgeranyl pyrophosphate synthase (Homo sapiens) (UniProt O95749); assay: Inhibition of GGDPS in human RPMI8226 cells assessed as disruption of Rap1a geranylation after 48 hrs by immunoblot analysis; type: cell-based; conditions: RPMI-8226
T3 sequence (whole entry): T1 sequence (O95749 whole entry)
Summary of the method: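 RPMI-8226 human myeloma cells incubated 48 h with or without compound, with lovastatin (10 μM) as positive control. Cells were lysed in RIPA buffer and immunoblotted with an antibody that detects only unmodified Rap1a, with β-tubulin as loading control. The value is the lowest concentration at which disruption was seen; blots are representative of two independent studies.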

[4] = Cytotoxicity against human RPMI8226 after 48 hrs by MTT assay; type: functional; conditions: RPMI-8226, 48 h
[5] = target: T3, Geranylgeranyl pyrophosphate synthase (Homo sapiens); assay: Inhibition of GGDPS in human RPMI8226 cells assessed as disruption of Rap1a geranylation at 50 nM after 48 hrs by immunoblot analysis; conditions: RPMI-8226

Compound: CC(C)=CCC/C(C)=C/CCn1cc(CC(P(=O)(O)O)P(=O)(O)O)nn1
- IC50 [1]: 45 nM
- IC50 [2]: 28000 nM
- Ratio IC50 (Homo sapiens): 620
- Activity [3]: 0.05 µM
- EC50 [4]: 190 nM
- inhibition [5]: Active

Compound: CC(C)=CCCn1cc(CC(P(=O)(O)O)P(=O)(O)O)nn1
- IC50 [1]: 430 nM
- IC50 [2]: 6600 nM
- Ratio IC50 (Homo sapiens): 15
- Activity [3]: 5 µM
- EC50 [4]: 15000 nM

Compound: CC(C)=CCC/C(C)=C/CC(Cc1cn(CCC=C(C)C)nn1)(P(=O)(O)O)P(=O)(O)O
- IC50 [1]: 380 nM
- IC50 [2]: 13000 nM
- Ratio IC50 (Homo sapiens): 34
- Activity [3]: 0.5 µM
- EC50 [4]: 1000 nM
